Where only a bound is given, the exact number is not on record here.

The target in series [1] is T1, ATP-dependent translocase ABCB1 (Homo sapiens, UniProt P08183). Put plainly: Inhibition of P-glycoprotein-mediated multidrug resistance in human doxorubicin-resistant K562 cells assessed as maximal increase in nuclear concentration of pirarubicin by spectrofluorimetry relative to sensitive K562 cells. The series is classed as cell-based. In a few lines:
(§1)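 Pirarubicin uptake was measured in doxorubicin-resistant K562/DOX cells, which overexpress only Pgp, by continuous spectrofluorometry (excitation 480 nm, emission 590 nm) after incubation. R is the fold increase in nuclear pirarubicin with inhibitor, from 0 (no inhibitor) to 1 (equal to sensitive cells). Rmax is the maximal attainable R. Reported concentrations are those giving R = 0.2 or R = 0.5.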

Series [2] addresses T1, ATP-dependent translocase ABCB1. As to the kind of experiment: Inhibition of P-glycoprotein-mediated multidrug resistance in human doxorubicin-resistant K562 cells assessed as drug level causing 20% increase in nuclear concentration of pirarubicin by spectrofluorimetry. Type of series: cell-based. In a few lines: as §1
The target is the same in series [3]. Put plainly: Inhibition of P-glycoprotein-mediated multidrug resistance in human doxorubicin-resistant K562 cells assessed as drug level causing 50% increase in nuclear concentration of pirarubicin by spectrofluorimetry. Type of series: cell-based. The following applies: read-out: INH. In a few lines:
as §1

Series [4] deals with K562. Put plainly: Growth inhibition in human K562 cells at 3 uM after 72 hrs by MTT assay. Type of series: functional. The following applies: K562, 72 h, read-out: GI. (Tetrazolium dyes change colour on reduction, which living cells bring about.)
Series [5] has as its system K562. As to the kind of experiment: Growth inhibition in human K562 cells at 1 uM after 72 hrs by MTT assay. Type of series: functional. The following applies: K562, 72 h, read-out: GI.
The subject of series [6] is K562. As to the kind of experiment: Growth inhibition in doxorubicin-resistant human K562 cells overexpressing Pgp at 3 uM after 72 hrs by MTT assay. Type of series: functional. The following applies: K562, 72 h, read-out: GI.
Series [7] deals with K562. Put plainly: Growth inhibition in doxorubicin-resistant human K562 cells overexpressing Pgp at 1 uM after 72 hrs by MTT assay. The series is classed as functional. The following applies: K562, 72 h, read-out: GI.

T1 sequence (P08183 whole entry): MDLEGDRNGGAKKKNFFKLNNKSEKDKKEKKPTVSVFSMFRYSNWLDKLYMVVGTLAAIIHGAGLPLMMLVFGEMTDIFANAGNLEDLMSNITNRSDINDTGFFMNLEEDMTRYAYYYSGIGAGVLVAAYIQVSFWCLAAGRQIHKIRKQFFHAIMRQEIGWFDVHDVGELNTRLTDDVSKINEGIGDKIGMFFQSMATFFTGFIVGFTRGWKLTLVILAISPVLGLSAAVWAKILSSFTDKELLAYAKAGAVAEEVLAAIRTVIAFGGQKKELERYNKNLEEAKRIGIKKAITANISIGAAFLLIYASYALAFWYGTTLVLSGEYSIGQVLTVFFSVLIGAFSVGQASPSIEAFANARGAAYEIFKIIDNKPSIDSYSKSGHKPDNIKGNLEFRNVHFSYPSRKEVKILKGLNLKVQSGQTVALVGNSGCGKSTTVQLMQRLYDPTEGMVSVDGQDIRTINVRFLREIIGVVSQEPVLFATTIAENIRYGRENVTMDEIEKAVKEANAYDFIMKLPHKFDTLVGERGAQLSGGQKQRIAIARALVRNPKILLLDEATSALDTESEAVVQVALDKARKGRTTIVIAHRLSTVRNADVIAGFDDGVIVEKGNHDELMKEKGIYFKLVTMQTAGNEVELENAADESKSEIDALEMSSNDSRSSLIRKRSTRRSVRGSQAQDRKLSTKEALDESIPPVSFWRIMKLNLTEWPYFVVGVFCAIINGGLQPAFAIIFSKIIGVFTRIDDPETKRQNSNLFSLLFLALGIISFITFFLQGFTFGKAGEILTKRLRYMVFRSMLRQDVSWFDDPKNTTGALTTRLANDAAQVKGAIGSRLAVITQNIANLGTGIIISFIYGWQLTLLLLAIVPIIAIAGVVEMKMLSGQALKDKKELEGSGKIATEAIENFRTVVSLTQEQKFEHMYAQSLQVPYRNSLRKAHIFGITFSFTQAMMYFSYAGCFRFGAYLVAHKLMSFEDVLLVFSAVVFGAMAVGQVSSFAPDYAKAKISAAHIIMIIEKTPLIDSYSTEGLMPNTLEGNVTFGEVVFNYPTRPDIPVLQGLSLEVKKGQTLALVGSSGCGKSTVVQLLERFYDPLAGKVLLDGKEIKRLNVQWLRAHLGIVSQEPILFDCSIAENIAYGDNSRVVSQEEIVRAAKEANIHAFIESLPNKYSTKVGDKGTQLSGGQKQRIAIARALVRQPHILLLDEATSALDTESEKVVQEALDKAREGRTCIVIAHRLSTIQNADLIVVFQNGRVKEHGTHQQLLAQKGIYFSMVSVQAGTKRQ

Consider `COc1cc(/C=C/C(=O)OCCCCCN(C)CCCCCOC(=O)C=C(c2ccccc2)c2ccccc2)cc(OC)c1OC`, for which the “fold change (FC)” value in series [1] was found to be 0.28. The INH in series [2] amounted to 0.5 µM.
Consider `COc1cc(/C=C/C(=O)OCCCNCCCOC(=O)/C=C/c2c3ccccc3cc3ccccc23)cc(OC)c1OC`, for which, in series [1], the “fold change (FC)” value was determined as 0.92. Also, the IC50 in series [3] was found to be 800 nM.
As to `COc1ccc(/C=C/C(=O)OCCCCCN(C)CCCCCOC(=O)c2c3ccccc3cc3ccccc23)cc1OC`, in series [1], the “fold change (FC)” value is 1. In addition, the inhibition of growth at 3 µM in series [4] and in series [6] was ≤ 10% in each case. Further, the IC50 in series [3] came out at 170 nM. Also, the inhibition of growth at 1 µM in series [5] and in series [7] was ≤ 10% in each case.
On to `COc1cc2c(cc1OC)CN(CCC(=O)OCCCN(C)CCCOC(=O)/C=C/c1cc(OC)c(OC)c(OC)c1)CC2`, for which, in series [1], the “fold change (FC)” value is reported as 0.63. For the same molecule, the IC50 in series [3] worked out at 3700 nM.
Turning to `COc1cc(/C=C/C(=O)OCCCN(C)CCCOC(=O)C(c2ccccc2)c2ccccc2)cc(OC)c1OC`, the “fold change (FC)” value in series [1] turned out to be 0.77. Also, the inhibition of growth at 3 µM in series [4] and in series [6] was ≤ 10% each time. In series [3], the IC50 was found to be 260 nM. Further, the inhibition of growth at 1 µM in series [5] and in series [7] was ≤ 10% throughout.
As to `COc1cc(/C=C/C(=O)OCCCN(C)CCCOC(=O)C=C(c2ccccc2)c2ccccc2)cc(OC)c1OC`, the “fold change (FC)” value in series [1] was determined as 0.66. The inhibition of growth at 3 µM in series [4] and in series [6] was 20% in each case. Moreover, in series [3], the IC50 came to 160 nM. Besides, the inhibition of growth at 1 µM in series [5] is 20%; in series [7], ≤ 10%.
For the molecule `COc1ccc(CCN(C)CCCC(C#N)(c2ccc(OC)c(OC)c2)C(C)C)cc1OC` (centres undefined) [VERAPAMIL], the inhibition of growth at 3 µM in series [4] and in series [6] was ≤ 10% each time. In addition, the inhibition of growth at 1 µM in series [5] and in series [7] was ≤ 10% throughout.
As to `COc1cc(/C=C/C(=O)OCCCN(C)CCCOC(=O)CCN2C(=O)C3C4c5ccccc5C(c5ccccc54)C3C2=O)cc(OC)c1OC` (centres undefined), in series [1], the “fold change (FC)” value is 0.63. Besides, the IC50 in series [3] was determined as 390 nM.
Turning to `COc1cc(/C=C/C(=O)OCCCN(C)CCCOC(=O)/C=C/c2ccc(-c3ccccc3)cc2)cc(OC)c1OC`, in series [1], the “fold change (FC)” value was determined as 0.85. Also, the inhibition of growth at 3 µM in series [4] and in series [6] was ≤ 10% each time. Further, the IC50 in series [3] was 240 nM. Further, the inhibition of growth at 1 µM in series [5] and in series [7] was ≤ 10% throughout.
For `COc1cc(/C=C/C(=O)OCCCCCN(C)CCCCCOC(=O)/C=C/c2ccc(-c3ccccc3)cc2)cc(OC)c1OC`, the “fold change (FC)” value in series [1] is recorded as 0.4. Further, the INH in series [2] amounted to 0.36 µM.
For `COc1ccc(/C=C/C(=O)OCCCN(C)CCCOC(=O)/C=C/c2cc(OC)c(OC)c(OC)c2)cc1OC`, in that order: 0.5 and 1.4 µM.
For `COc1ccc(/C=C/C(=O)OCCCN(C)CCCOC(=O)c2cc(OC)c(OC)c(OC)c2)cc1OC` the same measures were 0.34 and 0.7 µM.
For `COc1cc(/C=C/C(=O)OCCCN(C)CCCOC(=O)CN2C(=O)C3C4c5ccccc5C(c5ccccc54)C3C2=O)cc(OC)c1OC` (centres undefined), the “fold change (FC)” value in series [1] worked out at 0.73. In addition, the IC50 in series [3] stood at 230 nM.
For `COc1ccc(/C=C/C(=O)OCCCN(C)CCCOC(=O)c2c3ccccc3cc3ccccc23)cc1OC`, in that order: 0.57 and 190 nM.
As to `COc1ccc(C(C#N)(CCCNCc2c3ccccc3cc3ccccc23)C(C)C)cc1OC` (centres undefined), in series [1], the “fold change (FC)” value is reported as 0.7. Further, the IC50 in series [3] came out at 50 nM.
Turning to `COc1ccc(C(C(=O)OCCCCCN(C)CCCCCOC(=O)/C=C/c2cc(OC)c(OC)c(OC)c2)c2ccc(OC)cc2)cc1`, in series [1], the “fold change (FC)” value stood at 0.5. The IC50 in series [3] turned out to be 400 nM.
For `COc1cc(/C=C/C(=O)OCCCN(C)CCCOC(=O)/C=C/c2c3ccccc3cc3ccccc23)cc(OC)c1OC`, in that order: 0.93 and 250 nM.
Take `COc1ccc(/C=C/C(=O)OCCCCCN(C)CCCCCOC(=O)c2cc(OC)c(OC)c(OC)c2)cc1OC`: the “fold change (FC)” value in series [1] was found to be 0.7. Moreover, the IC50 in series [3] was 640 nM.
Take `COc1cc(/C=C/C(=O)OCCCN(C)CCCOC(=O)c2ccc(-c3ccccc3)cc2)cc(OC)c1OC`: in series [1], the “fold change (FC)” value is 0.77. In addition, the IC50 in series [3] is 220 nM.
For `COc1ccc(/C=C/C(=O)OCCCN(C)CCCOC(=O)c2c3ccccc3c(Cl)c3ccccc23)cc1OC`, in that order: 0.98 and 410 nM.
Take `COc1ccc(C(C(=O)OCCCN(C)CCCOC(=O)/C=C/c2cc(OC)c(OC)c(OC)c2)c2ccc(OC)cc2)cc1`: the “fold change (FC)” value in series [1] stood at 0.79. Also, the inhibition of growth at 3 µM in series [4] and in series [6] was ≤ 10% each time. Moreover, the IC50 in series [3] came out at 80 nM. Moreover, the inhibition of growth at 1 µM in series [5] and in series [7] was ≤ 10% throughout.

(Values after ChEMBL document CHEMBL1154908, “Structure-activity relationships studies in a series of N,N-bis(alkanol)amine aryl esters as P-glycoprotein (Pgp) dependent multidrug resistance (MDR) inhibitors” (J Med Chem, 2010).)
